Results: ChEMBL document CHEMBL1149664, “Anthranilamide inhibitors of factor Xa” (2007)

Legend:
[1] = test system: Plasma; assay: Anticoagulant potency in human citreated plasma assessed as concentration required to double activated partial thromboplastin time; format: functional
[2] = target: Coagulation factor X (Homo sapiens) (UniProt P00742); assay: Inhibition of human factor 10a
In short: (§1)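 Values are reported as an apparent association constant (Kassoc) between enzyme and inhibitor, in 10^6 L/mol.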

[3] = target: Prothrombin (Homo sapiens) (UniProt P00734); assay: Inhibition of human factor 2a; in short: as §1
[4] = test system: Plasma; assay: Anticoagulant potency in human citreated plasma assessed as concentration required to double prothrombin time; format: functional

Chain of Coagulation factor X (Homo sapiens) (P00742 41-179 limits assumed): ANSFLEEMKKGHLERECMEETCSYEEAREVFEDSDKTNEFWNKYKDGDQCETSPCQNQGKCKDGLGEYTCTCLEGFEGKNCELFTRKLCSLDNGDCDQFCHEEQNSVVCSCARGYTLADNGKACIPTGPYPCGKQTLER
Chain of Coagulation factor X (Homo sapiens) (P00742 235-488 limits assumed): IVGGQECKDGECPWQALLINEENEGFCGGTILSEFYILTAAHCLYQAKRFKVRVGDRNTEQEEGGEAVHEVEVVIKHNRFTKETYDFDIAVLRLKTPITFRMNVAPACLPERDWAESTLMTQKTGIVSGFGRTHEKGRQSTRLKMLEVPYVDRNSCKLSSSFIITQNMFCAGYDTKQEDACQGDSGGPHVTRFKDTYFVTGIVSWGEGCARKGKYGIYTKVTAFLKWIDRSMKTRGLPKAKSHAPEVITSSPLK

SMILES: Cn1nccc1C(=O)N1CCC(Oc2cc(C(C)(C)C)ccc2C(=O)Nc2ccccc2C(=O)Nc2ccc(Cl)cn2)CC1
- Activity [1]: 5.7 µM
- Kapp [2]: 513 10^6L/mol
- Kapp [3]: 21 10^6L/mol
- Activity [4]: 7.6 µM

SMILES: CC(C)(C)c1ccc(C(=O)Nc2ccccc2C(=O)Nc2ccc(Cl)cn2)c(OCC2CCCCN2)c1 (stereo not drawn)
- Activity [1]: 1.4 µM
- Kapp [2]: 219 10^6L/mol
- Kapp [3]: 67 10^6L/mol
- Activity [4]: 1.4 µM

SMILES: NCCCOc1cc(N2CCCC2)ccc1C(=O)Nc1ccccc1C(=O)Nc1ccc(Cl)cn1
- Activity [1]: 0.41 µM
- Kapp [2]: 3010 10^6L/mol
- Kapp [3]: 40 10^6L/mol
- Activity [4]: 0.41 µM

SMILES: CN(C)CCCNC(=S)N1CCC(Oc2cc(C(C)(C)C)ccc2C(=O)Nc2ccccc2C(=O)Nc2ccc(Cl)cn2)CC1
- Activity [1]: 2.9 µM
- Kapp [2]: 170 10^6L/mol
- Kapp [3]: 145 10^6L/mol
- Activity [4]: 2.9 µM

SMILES: CC(C)(C)c1ccc(C(=O)Nc2ccccc2C(=O)Nc2ccc(Cl)cn2)c(OCCCN)c1
- Activity [1]: 0.85 µM
- Kapp [2]: 1440 10^6L/mol
- Kapp [3]: 152 10^6L/mol
- Activity [4]: 0.79 µM

SMILES: CCCN1CCC(Oc2cc(C(C)(C)C)ccc2C(=O)Nc2ccccc2C(=O)Nc2ccc(Cl)cn2)CC1
- Activity [1]: 3.1 µM
- Kapp [2]: 1940 10^6L/mol
- Kapp [3]: 30 10^6L/mol
- Activity [4]: 3.3 µM

SMILES: CN1CCN(c2ccc(C(=O)Nc3ccccc3C(=O)Nc3ccc(Cl)cn3)c(OCCCN)c2)CC1
- Kapp [2]: 82 10^6L/mol
- Kapp [3]: 2 10^6L/mol

SMILES: CC(C)(C)c1ccc(C(=O)Nc2ccccc2C(=O)Nc2ccc(Cl)cn2)c(OC2CCN(C(=O)CCC(=O)O)CC2)c1
- Activity [1]: 6.1 µM
- Kapp [2]: 714 10^6L/mol
- Kapp [3]: 4 10^6L/mol
- Activity [4]: 5.3 µM

SMILES: CC(C)(C)c1ccc(C(=O)Nc2ccccc2C(=O)Nc2ccc(Cl)cn2)c(OC2CCN(Cc3ccccc3)CC2)c1
- Activity [1]: 28.1 µM
- Kapp [2]: 488 10^6L/mol
- Kapp [3]: 20 10^6L/mol
- Activity [4]: 44.6 µM

SMILES: COc1ccc(NC(=O)c2ccccc2NC(=O)c2ccc(C(C)(C)C)cc2)cc1
- Kapp [2]: 5 10^6L/mol

SMILES: CC(C)(C)c1ccc(C(=O)Nc2ccccc2C(=O)Nc2ccc(Cl)cn2)c(OC2CCN(Cc3ccccc3C(=O)O)CC2)c1
- Activity [1]: 0.57 µM
- Kapp [2]: 1160 10^6L/mol
- Kapp [3]: 72 10^6L/mol
- Activity [4]: 1 µM

SMILES: CC(C)(C)c1ccc(C(=O)Nc2ccccc2C(=O)Nc2ccc(Cl)cn2)c(OC2CCNCC2)c1
- Activity [1]: 0.85 µM
- Kapp [2]: 1110 10^6L/mol
- Kapp [3]: 114 10^6L/mol
- Activity [4]: 0.88 µM

SMILES: CC(C)(C)c1ccc(C(=O)Nc2ccccc2C(=O)Nc2ccc(Cl)cn2)c(OC2CCN(Cc3ccsc3)CC2)c1
- Activity [1]: 14.8 µM
- Kapp [2]: 450 10^6L/mol
- Kapp [3]: 23 10^6L/mol
- Activity [4]: 20 µM

SMILES: CC(C)(C)c1ccc(C(=O)Nc2ccccc2C(=O)Nc2ccc(Cl)cn2)c(OC2CCN(C(=O)Nc3ccccc3F)CC2)c1
- Activity [1]: 21.5 µM
- Kapp [2]: 307 10^6L/mol
- Kapp [3]: 27 10^6L/mol
- Activity [4]: 30.2 µM

SMILES: CC(C)(C)c1ccc(C(=O)Nc2ccccc2C(=O)Nc2ccc(Cl)cn2)c(OC2CCN(CC3CC3)CC2)c1
- Activity [1]: 2.4 µM
- Kapp [2]: 1370 10^6L/mol
- Kapp [3]: 37 10^6L/mol
- Activity [4]: 2.5 µM

SMILES: COCCN1CCC(Oc2cc(C(C)(C)C)ccc2C(=O)Nc2ccccc2C(=O)Nc2ccc(Cl)cn2)CC1
- Activity [1]: 2.1 µM
- Kapp [2]: 3080 10^6L/mol
- Kapp [3]: 24 10^6L/mol
- Activity [4]: 2.1 µM

SMILES: NCCCOc1cc(N2CCOCC2)ccc1C(=O)Nc1ccccc1C(=O)Nc1ccc(Cl)cn1
- Activity [1]: 0.26 µM
- Kapp [2]: 516 10^6L/mol
- Kapp [3]: 5.8 10^6L/mol
- Activity [4]: 0.34 µM

SMILES: CC(C)(CN)COc1cc(C(C)(C)C)ccc1C(=O)Nc1ccccc1C(=O)Nc1ccc(Cl)cn1
- Activity [1]: 2 µM
- Kapp [2]: 76 10^6L/mol
- Kapp [3]: 1100 10^6L/mol
- Activity [4]: 1.6 µM

SMILES: CC(C)(C)c1ccc(C(=O)Nc2ccccc2C(=O)Nc2ccc(Cl)cn2)cc1
- Kapp [2]: 42 10^6L/mol

SMILES: NCCCOc1cc(N2CCCCC2)ccc1C(=O)Nc1ccccc1C(=O)Nc1ccc(Cl)cn1
- Activity [1]: 1 µM
- Kapp [2]: 323 10^6L/mol
- Kapp [3]: 17 10^6L/mol
- Activity [4]: 0.93 µM

SMILES: COc1ccc(NC(=O)c2ccccc2NC(=O)c2ccc(C(C)C)cc2)cc1
- Kapp [2]: 7 10^6L/mol

SMILES: CC(C)N1CCC(Oc2cc(C(C)(C)C)ccc2C(=O)Nc2ccccc2C(=O)Nc2ccc(Cl)cn2)CC1
- Activity [1]: 1.2 µM
- Kapp [2]: 3440 10^6L/mol
- Kapp [3]: 25 10^6L/mol
- Activity [4]: 1.8 µM

SMILES: COc1ccc(C(=O)Nc2ccccc2C(=O)Nc2ccc(C(C)(C)C)cc2)cc1
- Kapp [2]: 0.03 10^6L/mol

SMILES: CC(C)(C)c1ccc(C(=O)Nc2ccccc2C(=O)Nc2ccc(Cl)cn2)c(OC2CCN(Cc3ncc[nH]3)CC2)c1
- Activity [1]: 1.8 µM
- Kapp [2]: 2160 10^6L/mol
- Kapp [3]: 54 10^6L/mol
- Activity [4]: 2.6 µM

SMILES: CC(C)(C)OC(=O)N1CCC(Oc2cc(C(C)(C)C)ccc2C(=O)Nc2ccccc2C(=O)Nc2ccc(Cl)cn2)CC1
- Activity [1]: 55 µM
- Kapp [2]: 69 10^6L/mol
- Kapp [3]: 6 10^6L/mol
- Activity [4]: 64 µM

SMILES: NCCCOc1cc(N2CCCCCC2)ccc1C(=O)Nc1ccccc1C(=O)Nc1ccc(Cl)cn1
- Activity [1]: 3.1 µM
- Kapp [2]: 130 10^6L/mol
- Kapp [3]: 25 10^6L/mol
- Activity [4]: 2.7 µM

SMILES: CC(C)(C)c1ccc(C(=O)Nc2ccccc2C(=O)Nc2ccc(Cl)cc2)cc1
- Kapp [2]: 0.5 10^6L/mol

SMILES: CC(C)(C)c1ccc(C(=O)Nc2ccccc2C(=O)Nc2ccc(Cl)cn2)c(OC2CCN(C(=O)Cn3cnnn3)CC2)c1
- Activity [1]: 8 µM
- Kapp [2]: 448 10^6L/mol
- Kapp [3]: 134 10^6L/mol
- Activity [4]: 10 µM

SMILES: COc1ccc(NC(=O)c2ccccc2NC(=O)c2ccc(OC)cc2)cc1
- Kapp [2]: 1 10^6L/mol

SMILES: CC(C)(C)OC(=O)NCCCOc1cc(C(C)(C)C)ccc1C(=O)Nc1ccccc1C(=O)Nc1ccc(Cl)cn1
- Activity [1]: >70 µM
- Kapp [2]: 54 10^6L/mol
- Kapp [3]: 0.2 10^6L/mol
- Activity [4]: >70 µM

SMILES: CC(C)(CNC(=O)OC(C)(C)C)COc1cc(C(C)(C)C)ccc1C(=O)Nc1ccccc1C(=O)Nc1ccc(Cl)cn1
- Activity [1]: >70 µM
- Kapp [2]: 2.9 10^6L/mol
- Kapp [3]: 0.14 10^6L/mol
- Activity [4]: >70 µM

SMILES: CN(C)CC(=O)N1CCC(Oc2cc(C(C)(C)C)ccc2C(=O)Nc2ccccc2C(=O)Nc2ccc(Cl)cn2)CC1
- Kapp [2]: 176 10^6L/mol
- Kapp [3]: 60 10^6L/mol

SMILES: CN1CCC(Oc2cc(C(C)(C)C)ccc2C(=O)Nc2ccccc2C(=O)Nc2ccc(Cl)cn2)CC1
- Activity [1]: 0.93 µM
- Kapp [2]: 1630 10^6L/mol
- Kapp [3]: 61 10^6L/mol
- Activity [4]: 1.1 µM

SMILES: CC(C)(C)OC(=O)N1CCCCC1COc1cc(C(C)(C)C)ccc1C(=O)Nc1ccccc1C(=O)Nc1ccc(Cl)cn1 (stereo not drawn)
- Activity [1]: >70 µM
- Kapp [2]: 3.1 10^6L/mol
- Kapp [3]: 3.9 10^6L/mol
- Activity [4]: >70 µM

SMILES: NCCCOc1cc(N2CCSCC2)ccc1C(=O)Nc1ccccc1C(=O)Nc1ccc(Cl)cn1
- Activity [1]: 0.69 µM
- Kapp [2]: 709 10^6L/mol
- Kapp [3]: 17 10^6L/mol
- Activity [4]: 0.61 µM

SMILES: CN1CCCN(c2ccc(C(=O)Nc3ccccc3C(=O)Nc3ccc(Cl)cn3)c(OCCCN)c2)CC1
- Activity [1]: 0.1 µM
- Kapp [2]: 8970 10^6L/mol
- Kapp [3]: 24 10^6L/mol

SMILES: NCCCOc1cc(N2CC[C@@H](N)C2)ccc1C(=O)Nc1ccccc1C(=O)Nc1ccc(Cl)cn1
- Activity [1]: 0.4 µM
- Kapp [2]: 874 10^6L/mol
- Kapp [3]: 7.3 10^6L/mol
- Activity [4]: 0.45 µM

SMILES: CC(C)(C)c1ccc(C(=O)Nc2ccccc2C(=O)Nc2ccc(Cl)cn2)c(O)c1
- Activity [1]: >100 µM
- Kapp [2]: 23 10^6L/mol
- Kapp [3]: 0.02 10^6L/mol
- Activity [4]: >100 µM

SMILES: CC(C)(C)c1ccc(C(=O)Nc2ccccc2C(=O)Nc2ccc(Cl)cn2)c(OC2CCN(C(=S)NCc3cccnc3)CC2)c1
- Activity [1]: 13.4 µM
- Kapp [2]: 733 10^6L/mol
- Kapp [3]: 34 10^6L/mol
- Activity [4]: 21.8 µM
